Active and inactive are the calls of the source. The rule behind the calls is not given here.
Assays:
[1] = biological target: T1, Chymotrypsin-like elastase family member 2A (Sus scrofa) (UniProt P08419); test: Second-order rate constant for the inhibition of PPE (pancreatic porcine elastase); NI=no inhibition
T1 sequence (whole entry): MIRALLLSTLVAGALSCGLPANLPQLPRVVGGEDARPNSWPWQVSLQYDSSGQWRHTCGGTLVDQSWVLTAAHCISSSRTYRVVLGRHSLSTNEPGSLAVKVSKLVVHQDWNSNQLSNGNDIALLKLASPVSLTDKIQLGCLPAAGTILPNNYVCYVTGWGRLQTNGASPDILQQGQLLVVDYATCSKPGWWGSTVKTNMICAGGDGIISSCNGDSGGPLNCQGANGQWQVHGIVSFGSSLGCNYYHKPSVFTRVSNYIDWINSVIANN
Summary of the method: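 Porcine pancreatic elastase was assayed at 25 °C with an inhibitor-to-enzyme ratio [I]/[E] of 200, giving the second-order constant k_obs/[I].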

[2] = biological target: T2, Neutrophil elastase (Homo sapiens) (UniProt P08246); test: (§1) Second-order rate constant for the inhibition of human leukocyte elastase
T2 sequence (whole entry): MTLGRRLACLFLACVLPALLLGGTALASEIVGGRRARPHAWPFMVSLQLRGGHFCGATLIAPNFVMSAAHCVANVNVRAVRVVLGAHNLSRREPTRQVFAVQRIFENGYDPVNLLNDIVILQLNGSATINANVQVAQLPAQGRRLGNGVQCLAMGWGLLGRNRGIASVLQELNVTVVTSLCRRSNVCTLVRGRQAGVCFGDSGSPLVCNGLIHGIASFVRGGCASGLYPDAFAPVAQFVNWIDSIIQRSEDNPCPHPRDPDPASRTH
Summary of the method: (§2)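 Pre-incubation (Kitz–Wilson) kinetics at 25 °C. Enzyme and inhibitor were incubated, and aliquots were withdrawn at several time intervals into a cuvette holding substrate in HEPES buffer. After 30 s, the absorbance change was followed for 60 s.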

[3] = Half-life in pH 7.4 phosphate buffer at 37 degree C; assay type: ADME
Neutrophil elastase = biological target: T3, Neutrophil elastase (Homo sapiens, UniProt P08246); test: as §1; summary of the method: as §2
T3 sequence (P08246 whole entry): T2 sequence (whole entry)

[4] = biological target: T2, Neutrophil elastase (Homo sapiens); test: Second-order rate constant for the inhibition of human leukocyte elastase;NI=no inhibition; summary of the method: as §2
[5] = biological target: T2, Neutrophil elastase (Homo sapiens); test: Second-order rate constant for the inhibition of HLE (human leukocyte elastase); summary of the method: as §2

Structure (SMILES)	k obs / 1 [1]	second-order inhibition rate constant [2] [M⁻¹ s⁻¹]	half-life [3] [days]	other results
CCC1(CC)C(=O)N(COC(=O)c2ccccc2)C1Sc1nc2ccccc2o1 (centres undefined)	inactive	52.8	13.2	
CO[C@H]1C(=O)N2C(C(=O)O)=C(CF)CS(=O)(=O)C12 (some centres undefined)			0.792	IC50 (Neutrophil elastase): 110 µM
O=C(OCN1C(=O)CC1Sc1ccccc1)c1ccccc1 (centres undefined)				k obs / 1 [4]: inactive
CCC1(CC)C(=O)N(COC(=O)NS(=O)(=O)c2ccc(C)cc2)C1S(=O)(=O)c1ccccc1 (centres undefined)		32.3		
CCC1(CC)C(=O)N(CO)C1S(=O)(=O)c1ccccc1 (centres undefined)				k obs / 1 [4]: inactive
CCC1(CC)C(=O)N(COC(=O)Nc2ccccc2)C1S(=O)(=O)c1ccccc1 (centres undefined)	inactive	41.9		
CO[C@H]1C(=O)N2C(C(=O)O)=C(COC(C)=O)CS(=O)(=O)C12 (some centres undefined)		19000		
O=C(OCN1C(=O)CC1S(=O)(=O)c1ccccc1)c1ccccc1 (centres undefined)	inactive	18.7	40.8	
O=C(OCN1C(=O)CC1Sc1nc2ccccc2o1)c1ccccc1 (centres undefined)	inactive	43.2		
O=C(OCN1CCC1=O)c1ccccc1	inactive		0.0542	k obs / 1 [5]: 35.5 M⁻¹ s⁻¹
O=C1CCN1CO				k obs / 1 [4]: inactive
CCC1(CC)C(=O)N(COC(=O)c2ccccc2)C1Sc1ccccc1 (centres undefined)		2.2		
CCC1(CC)C(=O)N(COC(=O)Nc2ccc(OC)cc2)C1S(=O)(=O)c1ccccc1 (centres undefined)	inactive	100	> 208	
CCC1(CC)C(=O)N(COC(=O)c2ccccc2)C1S(=O)(=O)c1ccccc1 (centres undefined)	inactive	67.5	125	
CCC1(CC)C(=O)N(COC(=O)Nc2ccc(C)cc2)C1S(=O)(=O)c1ccccc1 (centres undefined)	inactive	60.9		
